Results from ChEMBL document CHEMBL3621080, “Dihydrithieno[2,3-b]naphto-4,9-dione analogues as anticancer agents: Synthesis and in cell pharmacological studies” (Eur J Med Chem, 2015).
Activity calls are given as the source filed them. The rule behind the calls is not given here.

Key:
[1] = Antiproliferative activity against human HuH7 cells assessed as growth inhibition incubated for 48 hrs by MTT assay; type: functional, cell-based; conditions: Huh-7, 48 h
In short: (§1)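 Cell lines were grown at 37 °C in 5% CO2 with 10% FBS and penicillin/streptomycin, in DMEM for HuH7 and LN229 and in RPMI-1640 for BxPC3 and MCF7. Cells were seeded at 10^5 per well and left 24 h to attach. Compounds were then added at […] for 48 h. MTT at 1 mg/mL was applied for 2 h at 37 °C in the dark, formazan was dissolved in DMSO and read at 570 nm. Results are relative to 0.5% DMSO vehicle control, with IC50 by linear/polynomial regression, in triplicate.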

MCF7 = assay: Antiproliferative activity against human MCF7 cells assessed as growth inhibition incubated for 48 hrs by MTT assay; type: functional, cell-based; conditions: MCF7, 48 h; in short: as §1
[2] = Antiproliferative activity against human LN229 cells assessed as growth inhibition incubated for 48 hrs by MTT assay; type: functional, cell-based; conditions: LN-229, 48 h; in short: as §1
[3] = Antiproliferative activity against human BxPC3 cells assessed as growth inhibition incubated for 48 hrs by MTT assay; type: functional, cell-based; conditions: BXPC-3, 48 h; in short: as §1
[4] = (§2) Cytotoxicity against rat H9c2 cells assessed as cell growth at 2.5 uM incubated for 48 hrs by MTT assay relative to control; type: cell-based; conditions: H9c2 cells, read-out: Activity
H9c2 [5] = assay: Cytotoxicity against rat H9c2 cell membrane assessed as induction of lipid peroxidation at 2.5 uM incubated for 48 hrs by TBARS method; type: cell-based; conditions: h9c2, 48 h
In short: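 H9C2 cells were treated for 48 h at […] and lysed in ice-cold Tris/NaCl/EDTA/1% Triton with protease inhibitors. Membranes were pelleted at 1200 g for 10 min and the protein content measured. Membrane aliquots were heated at 100 °C for 30 min in 15% TCA/0.3% TBA in 0.12 N HCl, cooled and centrifuged, and the TBA adduct read at 532 nm. Values are per mg protein, mean ± SEM, n=3.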

[6] = Drug uptake in human LN229 cell nucleus at 0.6 uM incubated for 48 hrs by confocal microscopy; type: ADME, cell-based; conditions: ln229, 48 h
In short: (§3)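 LN229 cells were treated for 48 h at […] and fixed in 4% paraformaldehyde. Nuclei were counterstained with DAPI and vimentin immunostained. Compound localisation was imaged by its red signal using confocal microscopy.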

LN-229 [7] = assay: Inhibition of glucose uptake in human LN229 cells assessed as glucose concentration per ug protein at 0.6 uM incubated for 48 hrs by liquid scintillation method (reference value: 98 +/- 8 mg/dl/ug protein); type: functional
[8] = Cytotoxicity against human LN229 cells assessed as growth inhibition at 0.6 uM incubated for 48 hrs by MTT assay relative to control; type: functional, LN-229; set-up: scale not given: the % may be the effect or the level left
H9c2 [9] = assay: as §2; type: cell-based; conditions: h9c2, 48 h, 2.5 µM
[10] = Drug uptake in human LN229 cell cytoplasm at 0.6 uM incubated for 48 hrs by confocal microscopy; type: ADME, cell-based; conditions: ln229, 48 h; in short: as §3
LN-229 [11] = assay: Induction of cell differentiation in human LN229 cells assessed as vimentin remodelling at 0.6 uM incubated for 48 hrs by immunostaining method; type: functional, cell-based
In short: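 LN229 cells were treated for 48 h at […], fixed in 4% paraformaldehyde and permeabilised 5 min in 1% Triton. They were stained with anti-vimentin (1:1000) followed by Cy3 anti-rabbit IgG (1:200, 45 min), with DAPI nuclei, and imaged by confocal microscopy.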

[12] = Down regulation of AKT expression in human LN229 cells at 0.6 uM incubated for 48 hrs by Western blot method; type: functional, cell-based; conditions: LN-229
In short: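 LN229 cells grown in DMEM with 10% FBS and penicillin/streptomycin at 37 °C, 5% CO2, treated 48 h. Cells washed in ice-cold PBS/BSA and lysed in Triton/deoxycholate buffer with protease inhibitors. Equal protein run on SDS-PAGE, then nitrocellulose. Anti-AKT overnight in TBS/1% milk/0.05% Tween 20; tubulin also probed. HRP secondary 1 h at room temperature.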

LN-229 [13] = assay: Induction of lipid peroxidation in human LN229 cells assessed as increase in TBARS level at 0.6 uM incubated for 48 hrs by TBARS assay; type: functional
In short: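 LN229 cells in DMEM with 10% FBS, treated 48 h. Lysed in ice-cold Tris/NaCl/EDTA/1% Triton with protease inhibitors, spun 1200 g for 10 min; membrane pellet redissolved and protein measured. Membranes heated with 15% TCA/0.3% TBA in 0.12 N HCl at 100 °C for 30 min, cooled, spun 15,000 g, read at 532 nm. TBARS expressed per mg protein; mean of three experiments.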

LN-229 [14] = assay: Inhibition of glucose uptake in human LN229 cells assessed as glucose concentration per ug protein at 0.6 uM incubated for 48 hrs by liquid scintillation method relative to control; type: functional
LN-229 [15] = assay: Induction of apoptosis in human LN229 cells assessed as caspase-3 activation at 0.6 uM incubated for 48 hrs by cell-free caspase-3 activity assay

Row | Structure (SMILES) | IC50 [1] | IC50 (MCF7) | IC50 [2] | IC50 [3] | viability at 48 h, 2.5 µM [4] | Activity (H9c2 [5]) | Activity [8] | other results
1 | O=C(CNCc1ccc(Cl)cc1)NC1(CO)CSC2=C1C(=O)c1ccccc1C2=O (configuration not stated) | 3900 nM | 1720 nM | 1250 nM | 1680 nM | – | – | – | –
2 | COc1cccc2c1C(=O)c1c(O)c3c(c(O)c1C2=O)C[C@@](O)(C(=O)CO)C[C@@H]3O[C@H]1C[C@H](N)[C@H](O)[C@H](C)O1 [DOXORUBICIN] | 1110 nM | – | 2250 nM | 1780 nM | 53% | Toxic | – | Drug uptake [6]: Active; Activity (LN-229 [7]): 120 mg/dL
3 | O=C(NC1(C(=O)NCc2ccc(Cl)cc2)CSC2=C1C(=O)c1ccccc1C2=O)c1ccc(Cl)cc1 (configuration not stated) | 440 nM | 470 nM | 320 nM | 660 nM | 61% | Toxic | – | –
4 | Cl.O=C(CN1CCCCC1)NC1(CO)CSC2=C1C(=O)c1ccccc1C2=O (configuration not stated) | 960 nM | 1260 nM | 510 nM | 2510 nM | 83% | Toxic | – | –
5 | Cl.O=C(CN1CCCCC1)N[C@@]1(C(=O)NCc2ccc(Cl)cc2)CSC2=C1C(=O)c1ccccc1C2=O | – | – | – | – | – | – | 50% | –
6 | O=C(CNc1ccc(Cl)cc1)NC1(CO)CSC2=C1C(=O)c1ccccc1C2=O (configuration not stated) | 3510 nM | 2120 nM | 1230 nM | 2180 nM | – | – | – | –
7 | O=C(NC1(CO)CSC2=C1C(=O)c1ccccc1C2=O)c1ccc(Cl)cc1 (configuration not stated) | > 10000 nM | > 10000 nM | > 10000 nM | > 10000 nM | – | – | – | –
8 | Cl.O=C(CN1CCCCC1)NC1(C(=O)NCc2ccc(Cl)cc2)CSC2=C1C(=O)c1ccccc1C2=O (configuration not stated) | 1020 nM | 820 nM | 610 nM | 830 nM | – | Non-toxic | 50% | Activity (H9c2 [9]): Non-toxic; Drug uptake [10]: Active; Activity (LN-229 [7]): 215 mg/dL; Activity (LN-229 [11]): Active; fold change (FC) [12]: 2; fold change (FC) (LN-229 [13]): 5; fold change (FC) (LN-229 [14]): 2.2; fold change (FC) (LN-229 [15]): 3
9 | Cl.O=C(CN1CCCCC1)N[C@]1(C(=O)NCc2ccc(Cl)cc2)CSC2=C1C(=O)c1ccccc1C2=O | – | – | – | – | – | – | 48% | –
